Measured values from ChEMBL document CHEMBL1140925, “Nuclear factor-kappaB mediated inhibition of cytokine production by imidazoline scaffolds” (J Med Chem, 2009).
pEC50: −log10 of the molar value.

Columns and labels:
[1] = Cytotoxicity against human whole blood IL-1-beta-stimulated lymphocytes assessed as survival cell count in millions at 10 uM by trypan blue staining based hemocytometer
[2] = Cytotoxicity against human whole blood IL-1-beta-stimulated lymphocytes assessed as survival cell count in millions at 1 uM by trypan blue staining based hemocytometer
HeLa [3] = assay: Effect on cell cycle arrest in TNF-alpha-stimulated human HeLa cells assessed as cell debris level at 0.5 uM after 8 hrs by propidium iodide-based flow cytometry; type: functional
[4] = Inhibition of TNF-alpha-induced NF-kappaB-mediated transcription expressed in human HeLa cells preincubated for 30 mins before addition of TNFalpha measured after 8 hrs by luciferase reporter gene assay; type: cell-based
Procedure, shortened: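 HeLa/NF-κB-luc cells (5.0 × 10⁵ cells/mL) were grown 24 h, then switched to serum-free DMEM. They were pretreated 30 min at 37 °C with 0.05–20 µM imidazoline (1% DMSO vehicle), then stimulated with 25 ng/mL TNF-α for 8 h. Steady-Glo luminescence was normalized to TNF-α activation, and EC50 was taken from a variable-slope sigmoidal fit. Values are the mean of two independent experiments.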

Blood = assay: Antiinflammatory activity in human whole blood assessed as inhibition of IL-1-beta-induced IL6 production preincubated 2 hrs before addition of IL1-beta measured after 18 hrs by ELISA; type: functional, tissue-based
Procedure, shortened: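 Human blood from donors with white count in the normal range, diluted 1:10 in RPMI-1640 with 10% FBS, penicillin and streptomycin. Aliquots were preincubated with vehicle (0.1% DMSO final) or compound at 10, 3, 1, 0.3 or 0.1 µM final for 2 h at 37 °C, 5% CO2. IL-1β (200 U/mL) was then added for 18 h, and plasma was collected and frozen. Cytokine was measured by ELISA.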

HeLa [5] = assay: Cell cycle arrest in TNF-alpha-stimulated human HeLa cells transfected with NFkappaB-Luc assessed as accumulation at diploid G2 phase at 5 uM after 8 hrs by propidium iodide-based flow cytometry; type: functional
Procedure, shortened: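 HeLa NF-κB-luc cells (stable, hygromycin-selected) were treated with vehicle (1% DMSO) or compound at 40–0.2 µM final for 8 h at 37 °C, 5% CO2. Adherent cells were trypsinized, resuspended in PBS/50% FBS, fixed overnight in 70% ice-cold ethanol and washed with cold PBS/10% FBS, then analysed for cell cycle by flow cytometry.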

pEC50 [4]: 5.60
Compound: CCOC(=O)[C@]1(c2ccccc2)N=C(c2ccccc2)N(Cc2ccccc2)[C@@H]1c1ccccc1 (racemic)
Activity [1]: 1.48 mL⁻¹
Activity [2]: 1.42 mL⁻¹
Activity (HeLa [3]): 3.68%
logIC50 (Blood): 0.07
Activity (HeLa [5]): 13.84%
